{
  "source": "ChEMBL document CHEMBL4689842",
  "about": "“EUbOPEN Chemogenomics Library wave 1” (2021)",
  "key": {"[1]": {"tested_on": "U2OS", "assay": "Multiplex assay against U2OS", "type": "toxicity, cell-based", "details": "human, 10 µM, compound concentration 10 uM", "summary_of_the_method": "(§1)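 Cells stained live at seeding with Hoechst33342, BioTracker Green Microtubule Cytoskeleton Dye, MitoTracker Red and Annexin V Alexa Fluor 680 were imaged on a CQ1 microscope at 37°C and 5% CO2 after compound addition. Their classification by CellPathfinder machine-learning gating ran from Hoechst high-intensity objects versus normal cells, to healthy, pyknosed or fragmented nuclei among normal cells, to mitotic or apoptotic among pyknosed cells. Tubulin, mitochondrial-mass and membrane-permeability phenotypes are per cents of healthy-nucleus cells.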"}, "[2]": {"tested_on": "Fibroblast", "assay": "Multiplex assay against human fibroblast", "type": "toxicity, cell-based", "details": "10 µM, compound concentration 10 uM", "summary_of_the_method": "as §1"}},
  "note": "Where “and” joins values, the source holds several entries; their conditions need not be identical. Identical values can stand only once.",
  "data": [
    {"smiles": "O=C(O)c1ccc2c(c1)nc(Nc1cccc(Cl)c1)c1ccncc12", "note": "[SILMITASERTIB]", "values": [
      {"measurement": "Population Healthy Nuclei (%)", "setting": "[1]; 12 h, replicate 2", "result": 90, "unit": "%"},
      {"measurement": "Population Hoechst High Intensity Objects (%)", "setting": "[1]; 12 h, replicate 2", "result": "6% and 13%"},
      {"measurement": "Population Membrane Permeable-Phenotype (%)", "setting": "[1]; 12 h, replicate 2", "result": "10% and 4%"},
      {"measurement": "Population Mitochondria Different-Phenotype (%)", "setting": "[1]; 12 h, replicate 2", "result": "27% and 26%"},
      {"measurement": "Population Mitotic Cells (%)", "setting": "[1]; 12 h, replicate 2", "result": 66, "unit": "%"},
      {"measurement": "Population Normal (%)", "setting": "[1]; 12 h, replicate 2", "result": "93% and 86%"},
      {"measurement": "Population Pyknosed Nuclei (%)", "setting": "[1]; 12 h, replicate 2", "result": "2% and 4%"},
      {"measurement": "Population Tubulin-Different-Phenotype (%)", "setting": "[1]; 12 h, replicate 2", "result": "31% and 18%"},
      {"measurement": "Total Cell Count", "setting": "[1]; 12 h, replicate 2", "result": "140 and 110"},
      {"measurement": "Population Apoptotic (%)", "setting": "[1]; 24 h, replicate 1", "result": "23% and 50%"},
      {"measurement": "Population Fragmented Nuclei (%)", "setting": "[1]; 24 h, replicate 1", "result": "9% and 4%"},
      {"measurement": "Population Healthy Nuclei (%)", "setting": "[1]; 24 h, replicate 1", "result": "82% and 91%"},
      {"measurement": "Population Hoechst High Intensity Objects (%)", "setting": "[1]; 24 h, replicate 1", "result": "1% and 3%"},
      {"measurement": "Population Membrane Permeable-Phenotype (%)", "setting": "[1]; 24 h, replicate 1", "result": "14% and 6%"},
      {"measurement": "Population Mitochondria Different-Phenotype (%)", "setting": "[1]; 24 h, replicate 1", "result": "20% and 35%"},
      {"measurement": "Population Mitotic Cells (%)", "setting": "[1]; 24 h, replicate 1", "result": "76% and 50%"},
      {"measurement": "Population Normal (%)", "setting": "[1]; 24 h, replicate 1", "result": "98% and 96%"},
      {"measurement": "Population Pyknosed Nuclei (%)", "setting": "[1]; 24 h, replicate 1", "result": "8% and 4%"},
      {"measurement": "Population Tubulin-Different-Phenotype (%)", "setting": "[1]; 24 h, replicate 1", "result": "33% and 35%"},
      {"measurement": "Total Cell Count", "setting": "[1]; 24 h, replicate 1", "result": "208 and 206"},
      {"measurement": "Population Apoptotic (%)", "setting": "[1]; 24 h, replicate 2", "result": "25% and 11%"},
      {"measurement": "Population Fragmented Nuclei (%)", "setting": "[1]; 24 h, replicate 2", "result": 8, "unit": "%"},
      {"measurement": "Population Healthy Nuclei (%)", "setting": "[1]; 24 h, replicate 2", "result": "83% and 76%"},
      {"measurement": "Population Hoechst High Intensity Objects (%)", "setting": "[1]; 24 h, replicate 2", "result": 4, "unit": "%"},
      {"measurement": "Population Membrane Permeable-Phenotype (%)", "setting": "[1]; 24 h, replicate 2", "result": "10% and 5%"},
      {"measurement": "Population Mitochondria Different-Phenotype (%)", "setting": "[1]; 24 h, replicate 2", "result": 41, "unit": "%"},
      {"measurement": "Population Mitotic Cells (%)", "setting": "[1]; 24 h, replicate 2", "result": "75% and 88%"},
      {"measurement": "Population Normal (%)", "setting": "[1]; 24 h, replicate 2", "result": 95, "unit": "%"},
      {"measurement": "Population Pyknosed Nuclei (%)", "setting": "[1]; 24 h, replicate 2", "result": "7% and 14%"},
      {"measurement": "Population Tubulin-Different-Phenotype (%)", "setting": "[1]; 24 h, replicate 2", "result": "31% and 30%"},
      {"measurement": "Total Cell Count", "setting": "[1]; 24 h, replicate 2", "result": "168 and 127"},
      {"measurement": "Population Apoptotic (%)", "setting": "[2]; 12 h, replicate 1", "result": "75% and 73%"},
      {"measurement": "Population Fragmented Nuclei (%)", "setting": "[2]; 12 h, replicate 1", "result": "29% and 31%"},
      {"measurement": "Population Healthy Nuclei (%)", "setting": "[2]; 12 h, replicate 1", "result": "56% and 60%"},
      {"measurement": "Population Hoechst High Intensity Objects (%)", "setting": "[2]; 12 h, replicate 1", "result": "20% and 12%"},
      {"measurement": "Population Membrane Permeable-Phenotype (%)", "setting": "[2]; 12 h, replicate 1", "result": "10% and 4%"},
      {"measurement": "Population Mitochondria Different-Phenotype (%)", "setting": "[2]; 12 h, replicate 1", "result": "2% and 3%"},
      {"measurement": "Population Mitotic Cells (%)", "setting": "[2]; 12 h, replicate 1", "result": "25% and 26%"},
      {"measurement": "Population Normal (%)", "setting": "[2]; 12 h, replicate 1", "result": "79% and 87%"},
      {"measurement": "Population Pyknosed Nuclei (%)", "setting": "[2]; 12 h, replicate 1", "result": "14% and 7%"},
      {"measurement": "Population Tubulin-Different-Phenotype (%)", "setting": "[2]; 12 h, replicate 1", "result": "6% and 4%"},
      {"measurement": "Total Cell Count", "setting": "[2]; 12 h, replicate 1", "result": "314 and 234"},
      {"measurement": "Population Apoptotic (%)", "setting": "[2]; 12 h, replicate 2", "result": "33% and 60%"},
      {"measurement": "Population Fragmented Nuclei (%)", "setting": "[2]; 12 h, replicate 2", "result": "60% and 64%"},
      {"measurement": "Population Healthy Nuclei (%)", "setting": "[2]; 12 h, replicate 2", "result": "33% and 25%"},
      {"measurement": "Population Hoechst High Intensity Objects (%)", "setting": "[2]; 12 h, replicate 2", "result": "30% and 32%"},
      {"measurement": "Population Membrane Permeable-Phenotype (%)", "setting": "[2]; 12 h, replicate 2", "result": "17% and 15%"},
      {"measurement": "Population Mitochondria Different-Phenotype (%)", "setting": "[2]; 12 h, replicate 2", "result": "11% and 7%"},
      {"measurement": "Population Mitotic Cells (%)", "setting": "[2]; 12 h, replicate 2", "result": "66% and 40%"},
      {"measurement": "Population Normal (%)", "setting": "[2]; 12 h, replicate 2", "result": "69% and 67%"},
      {"measurement": "Population Pyknosed Nuclei (%)", "setting": "[2]; 12 h, replicate 2", "result": "5% and 9%"},
      {"measurement": "Population Tubulin-Different-Phenotype (%)", "setting": "[2]; 12 h, replicate 2", "result": "29% and 23%"},
      {"measurement": "Total Cell Count", "setting": "[2]; 12 h, replicate 2", "result": "73 and 76"},
      {"measurement": "Population Apoptotic (%)", "setting": "[2]; 24 h, replicate 1", "result": 53, "unit": "%"},
      {"measurement": "Population Fragmented Nuclei (%)", "setting": "[2]; 24 h, replicate 1", "result": "32% and 26%"},
      {"measurement": "Population Healthy Nuclei (%)", "setting": "[2]; 24 h, replicate 1", "result": "53% and 60%"},
      {"measurement": "Population Hoechst High Intensity Objects (%)", "setting": "[2]; 24 h, replicate 1", "result": "19% and 17%"},
      {"measurement": "Population Membrane Permeable-Phenotype (%)", "setting": "[2]; 24 h, replicate 1", "result": 5, "unit": "%"},
      {"measurement": "Population Mitochondria Different-Phenotype (%)", "setting": "[2]; 24 h, replicate 1", "result": 2, "unit": "%"},
      {"measurement": "Population Mitotic Cells (%)", "setting": "[2]; 24 h, replicate 1", "result": 46, "unit": "%"},
      {"measurement": "Population Normal (%)", "setting": "[2]; 24 h, replicate 1", "result": "80% and 82%"},
      {"measurement": "Population Pyknosed Nuclei (%)", "setting": "[2]; 24 h, replicate 1", "result": "14% and 13%"},
      {"measurement": "Total Cell Count", "setting": "[2]; 24 h, replicate 1", "result": "314 and 235"},
      {"measurement": "Population Apoptotic (%)", "setting": "[2]; 24 h, replicate 2", "result": "66% and 50%"},
      {"measurement": "Population Fragmented Nuclei (%)", "setting": "[2]; 24 h, replicate 2", "result": 62, "unit": "%"},
      {"measurement": "Population Healthy Nuclei (%)", "setting": "[2]; 24 h, replicate 2", "result": "26% and 29%"},
      {"measurement": "Population Hoechst High Intensity Objects (%)", "setting": "[2]; 24 h, replicate 2", "result": "27% and 33%"},
      {"measurement": "Population Membrane Permeable-Phenotype (%)", "setting": "[2]; 24 h, replicate 2", "result": "14% and 6%"},
      {"measurement": "Population Mitotic Cells (%)", "setting": "[2]; 24 h, replicate 2", "result": "33% and 50%"},
      {"measurement": "Population Normal (%)", "setting": "[2]; 24 h, replicate 2", "result": "72% and 66%"},
      {"measurement": "Population Pyknosed Nuclei (%)", "setting": "[2]; 24 h, replicate 2", "result": "11% and 7%"},
      {"measurement": "Population Tubulin-Different-Phenotype (%)", "setting": "[2]; 24 h, replicate 2", "result": "21% and 31%"},
      {"measurement": "Total Cell Count", "setting": "[2]; 24 h, replicate 2", "result": "73 and 81"}
    ]}
  ]
}
